In ChEMBL document CHEMBL5550082, “Discovery of pyrazolo[3,4-d]pyrimidines as novel mitogen-activated protein kinase kinase 3 (MKK3) inhibitors” (Bioorg Med Chem, 2024):
Values after ≈ are worked out from the molar mass of the structure shown. Active and inactive are the calls of the source. The calls are words filed in the database; no cut-off is given here.

Tests used:
[1] = Inhibition of N-terminal GST-tagged recombinant human MKK3 […]/T193E mutant expressed in baculovirus infected Sf9 insect cells using STK-3-biotin as substrate at 5 uM preincubated for 30 mins followed by substrate/ATP addition measured after 90 mins by TR-FRET assay relative to control; settings: time 120.0 min
Outline: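 GST-tagged MKK3 S189E/T193E (MKK3E), glutathione-purified from baculovirus-infected Sf9 cells, was used at 100 nM. It was preincubated 30 min at room temperature with compound, then 1 µM ATP and 1 µM STK-3-biotin peptide were added and reacted at least 90 min at 30 °C. Reactions were stopped with Eu-antibody and streptavidin-XL665, and HTRF was read as the 665/620 nm ratio.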

[2] = Aqueous solubility of compound; type: physicochemical; settings: water (aqueous)
[3] = molecular target: Death-associated protein kinase 3 (Homo sapiens) (UniProt O43293); test: Displacement of Eu-Streptavidin from human DAPK3 by TR-FRET assay
Sequence of Death-associated protein kinase 3 (Homo sapiens) (O43293 whole entry, looked up): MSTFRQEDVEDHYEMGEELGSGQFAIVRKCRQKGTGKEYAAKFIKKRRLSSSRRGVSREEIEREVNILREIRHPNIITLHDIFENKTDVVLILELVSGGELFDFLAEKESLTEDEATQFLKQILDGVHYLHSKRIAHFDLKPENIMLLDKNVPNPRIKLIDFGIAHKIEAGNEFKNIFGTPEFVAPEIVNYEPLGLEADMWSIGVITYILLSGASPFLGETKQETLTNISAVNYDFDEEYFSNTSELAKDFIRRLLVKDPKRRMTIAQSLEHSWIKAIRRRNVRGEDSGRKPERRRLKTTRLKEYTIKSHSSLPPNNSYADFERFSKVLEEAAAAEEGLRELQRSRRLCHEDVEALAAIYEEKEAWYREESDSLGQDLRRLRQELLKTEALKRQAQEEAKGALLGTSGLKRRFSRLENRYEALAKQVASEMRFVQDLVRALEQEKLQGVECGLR
Outline: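 Human DAPK3, biotinylated in vivo during expression, tested in a TR-FRET assay measuring competitive displacement of a generic ATP-competitive fluorescent tracer. Compound tested at a single concentration of 1 µM. Displacement is relative to vehicle: DMSO sets 0 % and a reference inhibitor specific to the kinase sets 100 %.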

[4] = molecular target: T1, Dual specificity mitogen-activated protein kinase kinase 3 (Homo sapiens, UniProt P46734); test: Displacement of tracer K-9 from C-terminal NanoLuc fused full-length MKK3 (unknown origin) transfected in HEK293T cells by BRET assay; type: cell-based
T1 sequence (P46734 whole entry): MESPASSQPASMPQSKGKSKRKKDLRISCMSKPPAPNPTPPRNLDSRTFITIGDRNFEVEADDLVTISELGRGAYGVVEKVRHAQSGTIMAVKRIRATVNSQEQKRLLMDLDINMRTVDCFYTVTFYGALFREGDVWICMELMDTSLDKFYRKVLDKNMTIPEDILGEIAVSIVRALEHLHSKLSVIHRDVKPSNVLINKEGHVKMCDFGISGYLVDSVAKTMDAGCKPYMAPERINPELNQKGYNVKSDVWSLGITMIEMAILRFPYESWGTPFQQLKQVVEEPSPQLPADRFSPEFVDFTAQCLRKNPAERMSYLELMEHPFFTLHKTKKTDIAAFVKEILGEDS
Outline: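 HEK293T cells in DMEM with 10 % FBS were transiently transfected with full-length wild-type MKK3 carrying a C-terminal NanoLuc fusion and cultured 48 h at 37 °C. The cells were then resuspended in Opti-MEM at 2×10^5 cells/mL. Tracer K-9 was added at 1.0 μM final with compound dilutions (2 % DMSO final) for 2 h. After NanoLuc substrate plus extracellular inhibitor, emissions at 460 and 610 nm were read as mBRET, normalized, and fitted to give IC50.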

Compound | inhibition [1] | further results
CC(C)(C)n1nc(-c2ccc(F)c(C#N)c2)c2c(N)ncnc21 | 35.6% | 
CC(C)(C)n1nc(-c2cc(Cl)cc(Cl)c2)c2c(N)ncnc21 | 23.4% | 
CC(C)(C)n1nc(-c2ccc(S(=O)(=O)NC3CC3)cc2)c2c(N)ncnc21 | 12.6% | 
CC(C)(C)n1nc(-c2ccc(N)c3ccccc23)c2c(N)ncnc21 | 54.8% | 
CC(C)(C)n1nc(-c2ccnc3ccccc23)c2c(N)ncnc21 | 3.4% | 
CC(C)(C)n1nc(-c2cccc(Cl)c2F)c2c(N)ncnc21 | 35.2% | 
CC(C)(C)n1nc(-c2ccc(F)c(Cl)c2)c2c(N)ncnc21 | 39.3% | 
CC(C)(C)n1nc(-c2cccc(Cl)c2)c2c(N)ncnc21 | 19.8% | 
CC(C)(C)n1nc(-c2ccccc2)c2c(N)ncnc21 | 34.8% | 
CC(C)(C)n1nc(-c2cccc(C(=O)NC3CC3)c2)c2c(N)ncnc21 | 7.1% | 
CC(C)(C)n1nc(-c2cccc3cn[nH]c23)c2c(N)ncnc21 | inactive | 
CC(C)NC(=O)c1ccc(-c2nn(C(C)(C)C)c3ncnc(N)c23)cc1 | 26.4% | 
CC(C)(C)n1nc(-c2ccc3ncccc3c2)c2c(N)ncnc21 | 28.2% | 
CC(C)(C)n1nc(-c2ccc3[nH]ccc3c2)c2c(N)ncnc21 | 58.2% | 
CC(C)(C)n1nc(-c2cccc(C#N)c2)c2c(N)ncnc21 | inactive | 
CC(C)(C)n1nc(-c2cccc3cnccc23)c2c(N)ncnc21 | 12.4% | 
CC(C)(C)n1nc(-c2ccccc2F)c2c(N)ncnc21 | 37.4% | 
CC(C)(C)n1nc(-c2ccc(F)c(C(=O)NCCO)c2)c2c(N)ncnc21 | 5.2% | 
CC(C)n1nc(-c2cc3cc(O)ccc3[nH]2)c2c(N)ncnc21 |  | solubility [2]: 6 µg/mL (≈ 19.5 µM); Activity [3]: Active
CC(C)(C)n1nc(-c2cc(F)c(O)c(F)c2)c2c(N)ncnc21 | 44.9% | IC50 [4]: 145 µM; Activity [3]: > 80%
